For assay [1], the target named is T1, Adenosine receptor A2a (Homo sapiens, UniProt P29274). Put plainly: Displacement of [3H]ZM241385 from human recombinant adenosine A2A receptor expressed in HEK293 cells after 1 hr by competitive binding assay. The format is cell-based. The procedure, abridged: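 HEK293 membranes expressing human A2A receptor pretreated with 2 IU/mL adenosine deaminase, 30 min at 37 °C. Competition with [3H]ZM241385 at its Kd (2 nM) using 5–10 µg protein and test compound 0.01–10,000 nM, 1 h at 4 °C in 50 mM Tris-HCl pH 7.4, 10 mM MgCl2. Nonspecific binding with 10 µM unlabeled ZM241385. Ki via Cheng–Prusoff; four experiments in triplicate.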
T1 sequence (P29274 whole entry): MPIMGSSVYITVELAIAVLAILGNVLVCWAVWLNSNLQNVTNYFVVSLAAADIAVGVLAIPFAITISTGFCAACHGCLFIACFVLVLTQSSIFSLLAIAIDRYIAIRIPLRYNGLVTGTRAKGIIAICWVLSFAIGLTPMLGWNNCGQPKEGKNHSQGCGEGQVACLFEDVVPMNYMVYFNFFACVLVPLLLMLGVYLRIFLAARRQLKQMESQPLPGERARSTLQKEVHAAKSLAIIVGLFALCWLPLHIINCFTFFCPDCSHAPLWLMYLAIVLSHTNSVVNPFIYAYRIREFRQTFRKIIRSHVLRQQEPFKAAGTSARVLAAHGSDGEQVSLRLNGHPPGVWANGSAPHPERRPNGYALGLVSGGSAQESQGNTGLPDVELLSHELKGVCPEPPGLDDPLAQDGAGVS
(Displacement assays read how much labelled ligand stays bound in the presence of the test substance.)

Assay [2] deals with T2, Adenosine receptor A1 (Homo sapiens, UniProt P30542).
T2 sequence (P30542 whole entry): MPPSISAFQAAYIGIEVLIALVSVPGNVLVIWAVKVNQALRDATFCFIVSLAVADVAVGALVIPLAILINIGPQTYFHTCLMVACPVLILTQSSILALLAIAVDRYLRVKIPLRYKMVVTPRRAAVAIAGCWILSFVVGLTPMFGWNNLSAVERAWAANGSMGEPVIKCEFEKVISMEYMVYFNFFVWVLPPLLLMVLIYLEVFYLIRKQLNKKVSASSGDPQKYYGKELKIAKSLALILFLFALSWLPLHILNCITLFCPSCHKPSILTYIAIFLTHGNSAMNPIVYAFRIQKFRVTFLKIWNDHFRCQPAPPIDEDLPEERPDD
The assay is described as follows: Displacement of [3H]DPCPX from human recombinant adenosine A1 receptor expressed in CHO-K1 cells after 60 mins. The format is cell-based.

Assay [3] addresses T1, Adenosine receptor A2a. Put plainly: Inhibition of human recombinant adenosine A2A receptor expressed in HEK293 cells at 10 uM. The format is cell-based.
Assay [4] addresses T3, Adenosine receptor A3 (Homo sapiens) (UniProt P0DMS8).
T3 sequence (whole entry): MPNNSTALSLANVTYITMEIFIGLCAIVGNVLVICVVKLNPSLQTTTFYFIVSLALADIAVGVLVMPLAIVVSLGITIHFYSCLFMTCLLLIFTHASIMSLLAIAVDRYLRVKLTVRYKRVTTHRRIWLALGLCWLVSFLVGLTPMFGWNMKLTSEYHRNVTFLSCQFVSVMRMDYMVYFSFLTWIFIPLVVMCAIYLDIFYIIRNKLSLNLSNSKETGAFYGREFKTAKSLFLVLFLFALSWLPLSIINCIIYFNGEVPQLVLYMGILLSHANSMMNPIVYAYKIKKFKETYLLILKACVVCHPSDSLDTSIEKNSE
Put plainly: Inhibition of human adenosine A3 receptor at 10 uM.

Assay [5] has as its target T4, Adenosine receptor A1 (Homo sapiens) (UniProt P30542).
T4 sequence (whole entry): T2 sequence (P30542 whole entry)
Put plainly: Inhibition of human recombinant adenosine A1 receptor expressed in CHO-K1 cells at 10 uM. The format is cell-based.

The target of assay [6] is T3, Adenosine receptor A3 (Homo sapiens). The assay is described as follows: Binding affinity to human adenosine A3 receptor.
Assay [7] concerns Mus musculus. The assay is described as follows: Induction of striatal movement in CD1 mouse at 20 to 200 mg/kg, po after 60 to 240 mins by Irwin test. Type of assay: functional, organism-based. The procedure, abridged:
(§1)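 Irwin test in CD-1 mice, 5–6 weeks old, 4 per group. Compounds suspended in 0.1% Tween 80 in 0.5% CMC and given orally at 20, 100 and 200 mg/kg in 10 mL/kg. Behaviour recorded by camera at 60 and 240 min after dosing; stereotypies scored: sniffing (limbic), licking and biting (striatal).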

The test system of assay [8] is Mus musculus. Put plainly: Induction of limbic movement in CD1 mouse at 20 to 200 mg/kg, po after 60 to 240 mins by Irwin test. The format is functional, organism-based. Conditions: Limbic system. The method in brief:
as §1

The target in assay [9] is T1, Adenosine receptor A2a. Put plainly: Antagonist activity at human adenosine A2A receptor expressed in HEK293 cells assessed as inhibition of NECA-induced cAMP accumulation incubated for 10 mins prior to NECA addition. Type of assay: functional, cell-based. The method in brief:
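HEK-293 cells stably expressing human A2A, plated 48 h ahead. They were pretreated 10 min at 37 °C with 0.5 mM Ro20-1724 and 2 IU/mL adenosine deaminase, then compound (10^-4 to 10^-10 M) for 10 min at 37 °C, then 100 nM NECA for 20 min. cAMP was extracted and measured by enzyme immunoassay. IC50 came from nonlinear regression of four independent experiments.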

Activity calls are given as the source filed them. No cut-off for these calls is given here.

`CCC(O)Cc1nc(N)c2nc(-n3nccn3)n(C)c2n1` (configuration not stated): the Ki in assay [1] worked out at 64 nM.

On to `C[C@H](O)CCc1nc(N)c2nc(-n3nccn3)n(C)c2n1`, for which the Ki in [2] was 53 nM.

As to `C[C@@H](O)CCc1nc(N)c2nc(-n3nccn3)n(C)c2n1`, the Ki was 7.5 nM in assay [1] and 34 nM in assay [2].

For the molecule `Cn1c(-n2nccn2)nc2c(N)nc(CCCCO)nc21`, the inhibition entry in [3] and in [5] was “Active” in each case. Besides, the inhibition in assay [4] is 47%. Also, the Ki in [2] was found to be 150 nM. In assay [6], the result was inactive.

Regarding `CC(=O)CCc1nc(N)c2nc(-n3nccn3)n(C)c2n1`, the outcome in [7] and in [8] was Active. Moreover, the inhibition result in assay [3] and in assay [5] was “Active” throughout. The molecule further registered an inhibition in assay [4] of 56%. In addition, in assay [6], the outcome was inactive.

Regarding `CCCC(O)c1nc(N)c2nc(-n3nccn3)n(C)c2n1` (racemic), the result in assay [7] and in [8] was Active. Also, the inhibition entry in assay [3] and in assay [5] was “Active” throughout. This molecule also showed an inhibition in assay [4] of 55%. Also, in assay [2], the Ki was 160 nM. Moreover, the outcome in assay [6] was inactive.

Consider `CC(O)CCc1nc(N)c2nc(-n3nccn3)n(C)c2n1` (racemic), for which the result in [7] and in [8] was Active. The figures for the Ki in [1] and in [2] were 8.4 nM and 34 nM, respectively. Further, the inhibition entry in [3] and in [5] was “Active” each time. This molecule also had an inhibition in assay [4] of 61%. In addition, in assay [6], the outcome was inactive.

As to `CCCCc1nc(N)c2nc(-n3nccn3)n(C)c2n1` [ST1535], in [9], the IC50 is 430 nM. Also, in [2], the inhibitory constant (Ki) amounted to 100 nM.

The term Ki denotes a measure of affinity in units of concentration, obtained from inhibition or displacement. By inhibition is commonly meant the relative decrease from the control value, in per cent. As usually defined, the IC50 is the point on the concentration scale where inhibition reaches its midpoint.

The values are drawn from ChEMBL document CHEMBL2396554, “Synthesis and biological evaluation of metabolites of 2-n-butyl-9-methyl-8-[1,2,3]triazol-2-yl-9H-purin-6-ylamine (ST1535), a potent antagonist of the A2A adenosine receptor for the treatment of Parkinson's disease” (J Med Chem, 2013).
